Laboratory results reported in ChEMBL document CHEMBL3745665, “Discovery of benzamides as potent human β3 adrenergic receptor agonists” (Bioorg Med Chem Lett, 2016).

Columns and labels:
[1] = biological target: T1, Beta-3 adrenergic receptor (Homo sapiens, UniProt P13945); assay: Agonist activity at human beta-3 adrenergic receptor expressed in CHO cells assessed as increase in cAMP level after 30 mins by LANCE TR-FRET assay; type: functional, cell-based
Target sequence in this assay (P13945 whole entry): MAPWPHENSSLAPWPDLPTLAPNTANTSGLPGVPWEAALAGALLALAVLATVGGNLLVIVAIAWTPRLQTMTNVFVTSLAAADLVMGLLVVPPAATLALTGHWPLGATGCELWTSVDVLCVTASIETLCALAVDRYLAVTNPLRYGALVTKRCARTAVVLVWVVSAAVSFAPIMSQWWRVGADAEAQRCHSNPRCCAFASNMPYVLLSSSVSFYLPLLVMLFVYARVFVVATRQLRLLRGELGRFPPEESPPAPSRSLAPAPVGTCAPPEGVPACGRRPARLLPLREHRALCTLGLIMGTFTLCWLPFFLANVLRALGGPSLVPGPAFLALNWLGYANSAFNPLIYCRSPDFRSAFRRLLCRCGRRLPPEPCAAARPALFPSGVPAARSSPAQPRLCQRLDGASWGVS

[2] = biological target: T1, Beta-3 adrenergic receptor; assay: Agonist activity at human beta-3 adrenergic receptor expressed in CHO cells assessed as increase in cAMP level after 30 mins by LANCE TR-FRET assay relative to R-(-)-isoproterenol; type: functional, cell-based
How it was run: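 Efficacy: the fitted maximal value of each test compound's concentration–response curve, expressed as a percent of the maximal response to R-(−)-isoproterenol.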
Target sequence in this assay (P13945 whole entry, looked up): as the sequence (P13945 whole entry) above

[3] = biological target: Beta-2 adrenergic receptor (Homo sapiens, UniProt P07550); assay: Displacement of [125I]CYP from human beta-2 adrenergic receptor expressed in CHO cell membrane after 1 hr by scintillation counting method; type: cell membranes
[4] = biological target: Beta-1 adrenergic receptor (Homo sapiens, UniProt P08588); assay: Displacement of [125I]CYP from human beta-1 adrenergic receptor expressed in CHO cell membrane after 1 hr by scintillation counting method; type: cell membranes
[5] = Stability in dog hepatocytes assessed as residual compound after 60 mins; type: ADME, cell-based, Canis lupus familiaris, Hepatocyte; conditions: read-out: Stability
[6] = Stability in human liver microsomes assessed as residual compound after 45 mins; type: ADME; conditions: read-out: Stability
[7] = Volume of distribution in rat at 1 mg/kg, iv or 2 mg/kg, po; type: ADME, organism-based; conditions: in vivo
[8] = Stability in rhesus monkey liver microsomes assessed as residual compound after 45 mins; type: ADME, Macaca mulatta; conditions: read-out: Stability
[9] = Stability in rat liver microsomes assessed as residual compound after 45 mins; type: ADME; conditions: read-out: Stability
[10] = test system: Rattus norvegicus; assay: Dose normalized AUC in rat at 2 mg/kg, po; type: ADME, organism-based; conditions: in vivo
[11] = Stability in rat hepatocytes assessed as residual compound after 60 mins; type: ADME, cell-based, Hepatocyte; conditions: read-out: Stability
[12] = Stability in dog liver microsomes assessed as residual compound after 45 mins; type: ADME, Canis lupus familiaris; conditions: read-out: Stability
[13] = Plasma clearance in rat at 1 mg/kg, iv or 2 mg/kg, po; type: ADME, organism-based
[14] = biological target: Voltage-gated inwardly rectifying potassium channel KCNH2 (Homo sapiens, UniProt Q12809); assay: Inhibition of human ERG by IKr binding assay
[15] = Oral bioavailability in rat at 2 mg/kg; type: ADME, organism-based; conditions: in vivo
[16] = Stability in human hepatocytes assessed as residual compound after 60 mins; type: ADME, cell-based, Hepatocyte; conditions: read-out: Stability
[17] = Half life in rat at 1 mg/kg, iv or 2 mg/kg, po; type: ADME, organism-based; conditions: in vivo
[18] = Plasma clearance in dog at 0.5 mg/kg, iv or 2 mg/kg, po; type: ADME, organism-based, Canis lupus familiaris
[19] = Oral bioavailability in dog at 2 mg/kg; type: ADME, organism-based, Canis lupus familiaris; conditions: in vivo
[20] = test system: Canis familiaris; assay: Dose normalized AUC in dog at 2 mg/kg, po; type: ADME, organism-based, Canis lupus familiaris; conditions: in vivo
[21] = Half life in dog at 0.5 mg/kg, iv or 2 mg/kg, po; type: ADME, organism-based, Canis lupus familiaris; conditions: in vivo
[22] = Volume of distribution in dog at 0.5 mg/kg, iv or 2 mg/kg, po; type: ADME, organism-based, Canis lupus familiaris; conditions: in vivo
[23] = test system: Rhesus monkey; assay: Dose normalized AUC in po dosed rhesus monkey; type: ADME, organism-based, Macaca mulatta; conditions: in vivo
[24] = Plasma clearance in rhesus monkey; type: ADME, organism-based, Macaca mulatta
[25] = Volume of distribution in rhesus monkey; type: ADME, organism-based, Macaca mulatta; conditions: in vivo
[26] = Oral bioavailability rhesus monkey; type: ADME, organism-based, Macaca mulatta; conditions: in vivo
[27] = Half life in rhesus monkey; type: ADME, organism-based, Macaca mulatta; conditions: in vivo

Beta-2 adrenergic receptor, sequence (P07550 whole entry): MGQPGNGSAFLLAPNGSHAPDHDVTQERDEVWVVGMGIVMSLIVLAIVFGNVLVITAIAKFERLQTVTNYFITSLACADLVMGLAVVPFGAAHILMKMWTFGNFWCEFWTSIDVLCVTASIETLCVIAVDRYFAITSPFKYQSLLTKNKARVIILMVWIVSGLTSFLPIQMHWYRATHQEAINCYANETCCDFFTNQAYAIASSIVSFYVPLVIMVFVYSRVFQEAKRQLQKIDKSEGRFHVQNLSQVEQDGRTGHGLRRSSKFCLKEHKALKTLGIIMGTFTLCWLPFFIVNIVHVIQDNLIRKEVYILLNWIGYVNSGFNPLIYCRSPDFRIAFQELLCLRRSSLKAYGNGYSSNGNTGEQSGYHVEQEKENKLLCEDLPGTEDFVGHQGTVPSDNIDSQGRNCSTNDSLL
Voltage-gated inwardly rectifying potassium channel KCNH2, sequence (Q12809 whole entry): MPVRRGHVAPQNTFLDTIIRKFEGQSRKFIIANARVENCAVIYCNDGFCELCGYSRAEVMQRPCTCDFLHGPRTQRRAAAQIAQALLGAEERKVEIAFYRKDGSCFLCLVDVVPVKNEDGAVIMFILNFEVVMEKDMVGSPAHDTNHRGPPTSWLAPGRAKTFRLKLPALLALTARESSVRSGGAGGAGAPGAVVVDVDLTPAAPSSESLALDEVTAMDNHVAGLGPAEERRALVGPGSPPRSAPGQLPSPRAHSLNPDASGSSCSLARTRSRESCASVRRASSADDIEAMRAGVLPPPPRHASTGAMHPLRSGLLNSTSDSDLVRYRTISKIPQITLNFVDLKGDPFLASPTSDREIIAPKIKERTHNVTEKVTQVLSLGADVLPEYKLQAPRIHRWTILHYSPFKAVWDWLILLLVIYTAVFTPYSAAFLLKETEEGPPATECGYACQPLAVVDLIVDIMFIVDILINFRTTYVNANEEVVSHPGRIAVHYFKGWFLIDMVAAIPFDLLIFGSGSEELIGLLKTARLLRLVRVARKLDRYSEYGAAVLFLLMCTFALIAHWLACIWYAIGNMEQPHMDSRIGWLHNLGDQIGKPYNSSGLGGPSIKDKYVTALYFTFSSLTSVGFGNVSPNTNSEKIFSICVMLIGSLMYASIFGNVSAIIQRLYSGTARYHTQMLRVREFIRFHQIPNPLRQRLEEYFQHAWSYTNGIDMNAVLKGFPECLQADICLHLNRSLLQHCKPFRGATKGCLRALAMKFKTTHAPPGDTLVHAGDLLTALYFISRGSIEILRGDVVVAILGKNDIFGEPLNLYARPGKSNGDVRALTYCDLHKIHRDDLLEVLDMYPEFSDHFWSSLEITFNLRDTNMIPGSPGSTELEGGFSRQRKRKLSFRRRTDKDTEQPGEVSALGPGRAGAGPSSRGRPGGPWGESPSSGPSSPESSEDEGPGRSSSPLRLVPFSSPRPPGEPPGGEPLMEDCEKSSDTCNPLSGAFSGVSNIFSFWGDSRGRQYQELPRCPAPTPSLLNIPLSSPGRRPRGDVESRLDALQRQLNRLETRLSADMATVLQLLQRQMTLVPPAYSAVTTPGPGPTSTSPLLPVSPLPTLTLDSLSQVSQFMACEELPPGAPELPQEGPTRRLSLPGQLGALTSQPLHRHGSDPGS
Beta-1 adrenergic receptor, sequence (P08588 whole entry): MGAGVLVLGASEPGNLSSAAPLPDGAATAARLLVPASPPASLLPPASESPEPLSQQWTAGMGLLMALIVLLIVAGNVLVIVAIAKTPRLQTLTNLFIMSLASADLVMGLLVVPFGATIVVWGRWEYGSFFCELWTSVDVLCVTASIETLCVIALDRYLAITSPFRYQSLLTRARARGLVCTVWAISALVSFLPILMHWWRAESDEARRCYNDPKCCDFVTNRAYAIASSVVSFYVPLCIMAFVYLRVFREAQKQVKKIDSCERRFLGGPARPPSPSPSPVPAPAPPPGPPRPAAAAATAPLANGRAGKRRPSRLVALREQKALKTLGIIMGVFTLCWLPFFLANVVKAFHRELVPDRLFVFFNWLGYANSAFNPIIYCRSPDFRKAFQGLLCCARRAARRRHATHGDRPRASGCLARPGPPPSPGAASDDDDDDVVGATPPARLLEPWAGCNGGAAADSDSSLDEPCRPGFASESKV

SMILES	EC50 [1] [µM]	%max [2] [%]	IC50 [3] [µM]	IC50 [4] [µM]	Vd [7] [L/kg]	AUC/dose [10] [µM·h/mg/kg]	clearance [13] [mL/min/kg]	bioavailability [15] [%]	half-life [17] [h]	IC50 [14] [µM]	also measured
Nc1nc(CC(=O)Nc2ccc(C[C@@H]3CC[C@H]([C@H](O)c4ccccc4)N3)cc2)cs1		99									
CCOC(=O)C1CCN(C(=O)c2ccc(C[C@@H]3CC[C@H]([C@H](O)c4ccccc4)N3)cc2)CC1	0.063	95	10.9	> 20							
O=C(c1ccc(C[C@@H]2CC[C@H]([C@H](O)c3ccccc3)N2)cc1)N1CCC2(CCOC2=O)CC1	0.0033	89	5.6	> 20	7.2	0.21	56	31	2.5	46	remaining at 0.75 h [6]: 53%; clearance [18]: 31 mL/min/kg; bioavailability [19]: 17%; remaining at 0.75 h [9]: 56%; remaining at 0.75 h [12]: 78%; AUC/dose [20]: 0.23 µM·h; half-life [21]: 3.2 h; Vd [22]: 7.4 L/kg
CC1(C)CC2(CCN(C(=O)c3ccc(C[C@@H]4CC[C@H]([C@H](O)c5ccccc5)N4)cc3)CC2)C(=O)O1	0.0019	85	11	> 20	9.5	0.16	86	38	2	31	
CCOC(=O)[C@H]1[C@@H]2CN(C(=O)c3ccc(C[C@@H]4CC[C@H]([C@H](O)c5ccccc5)N4)cc3)C[C@@H]21	0.00049	90	13.4	> 20							

Continued by falling EC50 [1], values first:

EC50 [1] [µM]	%max [2] [%]	IC50 [3] [µM]	IC50 [4] [µM]	Vd [7] [L/kg]	AUC/dose [10] [µM·h/mg/kg]	clearance [13] [mL/min/kg]	bioavailability [15] [%]	half-life [17] [h]	SMILES	IC50 [14] [µM]	also measured
0.075	97	> 20	> 20						CCOC(=O)[C@@H]1[C@@H]2CN(C(=O)c3ccc(C[C@@H]4CC[C@H]([C@H](O)c5ccccc5)N4)cc3)C[C@@H]21		
0.024	84	5.2	> 20						Nc1nc(CNC(=O)c2ccc(C[C@@H]3CC[C@H]([C@H](O)c4ccccc4)N3)cc2)cs1	> 30	
0.0097	100	> 20	> 20						CCS(=O)(=O)C1CCN(C(=O)c2ccc(C[C@@H]3CC[C@H]([C@H](O)c4ccccc4)N3)cc2)CC1	> 60	
0.0054	97	> 20	> 20	6.5	0.73	29	56	3.2	Cn1nnc([C@H]2[C@@H]3CN(C(=O)c4ccc(C[C@@H]5CC[C@H]([C@H](O)c6ccccc6)N5)cc4)C[C@@H]32)n1	17	clearance [18]: 19 mL/min/kg; bioavailability [19]: 51%; AUC/dose [20]: 0.99 µM·h; half-life [21]: 3.7 h; Vd [22]: 5.5 L/kg
0.0037	84								O=C(Nc1ccc(C[C@@H]2CC[C@H]([C@H](O)c3cccnc3)N2)cc1)C1CCc2ccnn21 (some centres undefined)		
0.0031	97	> 20	> 20	9.3	0.21	56	33	3	CCc1nnc([C@H]2[C@@H]3CN(C(=O)c4ccc(C[C@@H]5CC[C@H]([C@H](O)c6ccccc6)N5)cc4)C[C@@H]32)o1		AUC/dose [23]: 0.06 µM·h; clearance [18]: 36 mL/min/kg; clearance [24]: 30 mL/min/kg; bioavailability [19]: 44%; Vd [25]: 5.2 L/kg; AUC/dose [20]: 0.46 µM·h; half-life [21]: 3.7 h; bioavailability [26]: 5%; Vd [22]: 9.2 L/kg; half-life [27]: 2.4 h
0.0017	101	> 20	> 20	9	0.26	62	43	1.4	O=C(c1ccc(C[C@@H]2CC[C@H]([C@H](O)c3ccccc3)N2)cc1)N1C[C@@H]2[C@H](C1)[C@H]2c1nnco1	55	remaining at 1 h [5]: ≥ 85%; remaining at 0.75 h [6]: 84%; remaining at 0.75 h [8]: 80%; remaining at 0.75 h [9]: 98%; remaining at 1 h [11]: ≥ 85%; remaining at 0.75 h [12]: 73%; remaining at 1 h [16]: ≥ 85%
